The text below walks through data of article PMC8975796 (Clinical Pharmacokinetics, 2021).

Where “and” joins values, the source holds several entries; their conditions need not be identical. Equal entries are not always repeated. Where two headings read alike, the source gives them in different places. Marks after values point to notes of the source that are not given here.

Data set [1] is classed as in vivo, human. The note with it: for RLIN, linearity factor (ratio of multiple-dose AUC0–12 to single-dose AUC): 600 mg BID with food; for trough concentrations reached steady-state levels after: BID treatment 600 mg; for RAAUC, accumulation ratio based on AUC0–12 / RACmax, accumulation ratio based on Cmax: multiple (day 7) vs single (day 1) dosing, 600 mg BID. The method in brief: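 Fifteen healthy men took 600 mg (two 300 mg tablets) 30 min after starting a standardized meal on day 1, then twice daily on days 4–7. Plasma was sampled to 72 h after the single dose, at trough on days 4–6, and to 12 h on day 7. Samples underwent solid-phase extraction and LC-MS/MS. Accumulation ratios compared multiple- with single-dose AUC0–12 and Cmax. RLIN was multiple-dose AUC0–12 over single-dose AUC0–inf.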

Data set [2] is classed as in vivo, human. The note with it: for Cmax increase vs healthy subjects / exposure (AUC0–48) increase vs healthy subjects: single 600 mg with food. In a few lines:
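Open-label, parallel-group, multicenter trial in men aged 45–79. Groups were Child–Pugh B cirrhosis, severe renal impairment (eGFR 15–29 mL/min/1.73 m2, MDRD equation), and age- and weight-matched healthy controls. Each took two 300 mg tablets 30 min after starting a standardized breakfast. Plasma was sampled pre-dose to 48 h and assayed by validated LC-MS/MS. Parameters used total and unbound concentrations.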

In data set [3] the test system is plasma proteins. The class given is in vitro ADME, human. The note with it: ex vivo samples after single oral administration of darolutamide 600 mg. In a few lines: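 Unbound fractions of the parent, both diastereomers and keto metabolite were measured by equilibrium dialysis. Plasma came from healthy male subjects and from non-cancer patients with moderate hepatic or severe renal impairment, after a single oral 600 mg dose taken with food.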

A short description of data set [4]: ARIADME phase I pharmacokinetics/bioavailability study. The note with it: for Cmax: healthy male subjects; for CL renal: plasma and urine, CLR; for half-life: t½; for AUC(0-inf): AUC0–inf; for AUC(0-t): AUC0–tlast; for tmax: median (range). The class given is in vivo, human. The method in brief:
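Six healthy fasted men took one oral 300 mg tablet, then a 100 µg IV 14C-microtracer as a 15-min infusion ending 3 h post-dose. Six others took an oral 14C-dose of 300 mg in aqueous propylene glycol solution (≤ 6.3 MBq). Oral plasma levels were measured by validated HPLC-MS, and IV levels by LC fractionation with accelerator MS. Values are geometric mean (CV%).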

For data set [5], the system named is plasma proteins. In words: In vitro plasma protein binding. The class given is in vitro ADME. To be noted: human plasma (data on file).
The conditions of data set [6]: cited from earlier work.
For data set [7] the following is noted: nonmetastatic CRPC, cited from earlier work.
The test system of data set [8] is patients with nonmetastatic castration-resistant prostate cancer (CRPC). The note with it: 600 mg BID, cited from earlier work.
A short description of data set [9]: Solubility in fed vs fasted state simulated intestinal fluid. It counts as physicochemical. The note with it: in vitro data (data on file).
[10] abbreviates: Day 1 (single dose) 600 mg oral with food, median (range).
[11] abbreviates: Day 7 (multiple doses) 600 mg BID oral with food, median (range).
The mark [12] stands for this setting: male, human, plasma, po, 600 mg.
Setting [13] is: moderate hepatic impairment (Child–Pugh class B).
Where [14] appears, read: 100 µg IV 14C-microtracer, 15-min infusion, geometric mean (CV%).
Where [15] appears, read: male, human, plasma, iv, 100 µg.
Where [16] appears, read: male, human, plasma, po, 300 mg, single 300 mg oral 14C-solution, fasted, geometric mean (CV%).
Setting [17] is: male, human, plasma, po, 300 mg, single 300 mg oral tablet, fasted, geometric mean (CV%).

For `CC(=O)c1cc(C(=O)N[C@@H](C)Cn2ccc(-c3ccc(C#N)c(Cl)c3)n2)[nH]n1` [Keto-darolutamide, keto-darolutamide], in data set [1], the “RLIN, linearity factor (ratio of multiple-dose AUC0–12 to single-dose AUC)” value is 1.2; the “trough concentrations reached steady-state levels after” value was found to be 1 days; the “RAAUC, accumulation ratio based on AUC0–12” value turned out to be 2.2; the “RACmax, accumulation ratio based on Cmax” value was 2.0. Also, the tmax in data set [1] (setting [10]) is listed as 4.00 (2.50–6.02) h. For the same molecule, in data set [1] (setting [11]), the tmax is given as 3.00 (1.48–5.97) h. For the same molecule, the “plasma exposure of keto-darolutamide vs darolutamide” value in data set [1] (after single and multiple dosing of darolutamide) was “approximately twofold higher”. Also, in [2] (patients with renal or hepatic impairment, increase less pronounced than for darolutamide), the “plasma exposure (AUC0–48) vs healthy subjects” value is reported as “increased”. Also, the “mean free (unbound) fraction in plasma” value in the data set with plasma proteins [3] amounted to 0.12%. In addition, in [4] (IV microtracer dose), the “metabolite:parent total concentration ratio based on AUC0–inf” value is listed as 1.50. Moreover, the “metabolite:parent total concentration ratio based on AUC0–inf” value in data set [4] (oral solution dose) is given as 2.06. For the same molecule, the “metabolite:parent total concentration ratio based on AUC0–inf” value in [4] (oral tablet dose) was 1.67 and 1.7. The “mean free (unbound) fraction” value with plasma proteins [5] is 0.2% and < 1%.

Consider `C[C@@H](Cn1ccc(-c2ccc(C#N)c(Cl)c2)n1)NC(=O)c1cc([C@@H](C)O)[nH]n1` [(S,R)-darolutamide], for which, in data set [1], the “RLIN, linearity factor (ratio of multiple-dose AUC0–12 to single-dose AUC)” value is on record as 0.9; the “RAAUC, accumulation ratio based on AUC0–12” value is 1.2; the “RACmax, accumulation ratio based on Cmax” value is 1.2. Further, the “Terminal t½” value in data set [1] (Day 1 (single dose) 600 mg oral with food, geometric mean/geometric CV% (range)) amounted to 14.5 h. Moreover, the tmax in [1] (setting [10]) is recorded as 3.97 (1.02–6.02) h. The tmax in data set [1] (setting [11]) is given as 3.00 (0.967–4.00) h. The “clearance, (S,R)-darolutamide higher vs (S,S)-darolutamide” value in data set [4] (after the IV dose) stood at 2.9 fold.

`C[C@H](O)c1cc(C(=O)N[C@@H](C)Cn2ccc(-c3ccc(C#N)c(Cl)c3)n2)n[nH]1` [(S,S)-darolutamide]: in data set [1], the “RLIN, linearity factor (ratio of multiple-dose AUC0–12 to single-dose AUC)” value came to 1.1; the “RAAUC, accumulation ratio based on AUC0–12” value was 2.3; the “RACmax, accumulation ratio based on Cmax” value is reported as 2.0. The tmax in data set [1] (setting [10]) is on record as 5.98 (2.50–8.00) h. In addition, the tmax in data set [1] (setting [11]) is 3.98 (0.00–6.02) h.

`CC(O)c1cc(C(=O)N[C@@H](C)Cn2ccc(-c3ccc(C#N)c(Cl)c3)n2)[nH]n1` (stereo partly shown) [Darolutamide]: in data set [1], the “RLIN, linearity factor (ratio of multiple-dose AUC0–12 to single-dose AUC)” value was determined as 1.1. Moreover, the “trough concentrations reached steady-state levels after” value in [1] stood at 1 days. Moreover, the tmax in data set [1] (setting [10]) was 5.97 (2.50–7.95) h; in [1] (setting [11]) it was 3.98 (2.00–5.98) h; in data set [1] (male, human, plasma, po, 600 mg, median time to peak concentration, oral tablet, single dosing of 600 mg), 4 to 6 h; in [2] (Moderate hepatic impairment, single oral 600 mg with food, median (range)), 4.00 (4.00–8.00) h; in [2] (Severe renal impairment, single oral 600 mg with food, median (range)), 4.00 (3.00–12.0) h; in data set [2] (setting [12]), 4 h. Also, the tmax in data set [4] (male, human, plasma, po, 300 mg, single 300 mg oral 14C-solution, fasted) was 1.58 h; in data set [4] (male, human, plasma, po, 300 mg, single 300 mg oral tablet, fasted), 3.5 h. Also, the half-life was 13 h in data set [1] (male, human, plasma, oral, 600 mg); 11.6 h in data set [1] (setting [12]); 11.8 h in data set [4] (male, human, plasma, iv, 100 µg, 100 µg IV 14C-microtracer, 15-min infusion, geometric mean (CV%)); 10.6 h in data set [4] (setting [16]); 15.3 h in data set [4] (setting [17]). Further, the AUC(0-inf) in data set [1] (setting [12]) is 26.2 µg·h/mL; in data set [4] (setting [16]), 45.6 µg·h/mL; in data set [4] (setting [17]) it was 12.9 µg·h/mL. In data set [1], the “RAAUC, accumulation ratio based on AUC0–12” value came to 2.1. Also, the “RACmax, accumulation ratio based on Cmax” value in [1] was 1.9. The “mean peak plasma concentration” value in data set [1] (single oral dose 600 mg with food, healthy male subjects) stood at 1.77 µg/mL. Further, the “time to steady state” value in data set [1] (twice-daily dosing) is “approximately 2 days”. For the same molecule, in data set [2] (moderate hepatic impairment), the “terminal t½ compared with healthy subjects” value is “did not change”. Besides, the “Cmax increase vs healthy subjects” value in data set [2] (setting [13]) was 1.5 fold; in [2] (severe renal impairment), 1.6 fold. Besides, the “exposure (AUC0–48) increase vs healthy subjects” value was determined as 1.9 fold in data set [2] (setting [13]) and 2.5 fold in [2] (severe renal impairment). Also, the “terminal t½ vs healthy subjects” value in data set [2] (severe renal impairment) is “prolonged”. The “absolute bioavailability of tablet given with food” value in data set [6] is 60–75%. In the data set on plasma proteins [3], the “mean free (unbound) fraction in plasma” value turned out to be 7.8%. The entries for the “exposure vs patients with normal organ function” value in data set [7] (patients with mild hepatic impairment) and in data set [7] (patients with mild or moderate renal impairment) were “not higher” and “at most only slightly higher”, respectively. The “AUC0–inf” value in [4] (setting [14]) was 13,645 (39.5)^a h⋅pg eq/mL. In [4] (300 mg oral solution), the “fraction absorbed based on amount of total 14C-radioactivity excreted in urine” value is on record as 127%. The “fraction absorbed based on plasma AUC of total 14C-radioactivity” value in data set [4] (300 mg oral solution) is listed as 109%. In addition, the Cmax in data set [4] (setting [14]) was 4127 (27.4)^a pg eq/mL; in data set [4] (male, human, plasma, po, 300 mg, Cmax, single 300 mg oral 14C-solution, fasted, geometric mean (CV%)) it was 3.82 µg/mL; in data set [4] (male, human, plasma, po, 300 mg, Cmax, single 300 mg oral tablet, fasted, geometric mean (CV%)), 0.8 µg/mL. Moreover, the CL renal in data set [4] (male, human, po, 300 mg, single 300 mg oral 14C-solution, fasted, geometric mean (CV%)) amounted to 7.73 mL/min; in data set [4] (male, human, po, 300 mg, single 300 mg oral tablet, fasted, geometric mean (CV%)), 6.52 mL/min. In addition, in data set [4] (setting [15]), the Vd stood at 119 L. In [4] (setting [15]), the clearance turned out to be 116 mL/min. The AUC(0-t) in data set [4] (setting [16]) was determined as 45.3 µg·h/mL; in data set [4] (setting [17]), 12.4 µg·h/mL. Further, the bioavailability was 98.9% in [4] (male, human, plasma, po, 300 mg, F (absolute oral bioavailability), single 300 mg oral 14C-solution, fasted, geometric mean (CV%)); 29.9% in data set [4] (male, human, plasma, po, 300 mg, F (absolute oral bioavailability), single 300 mg oral tablet, fasted, geometric mean (CV%)); 98.9% in data set [4] (male, human, plasma, po, 300 mg, absolute bioavailability, single 300 mg oral solution, fasted). The figures for the Vd/F in data set [4] (setting [16]) and in [4] (setting [17]) were 101 L and 514 L, respectively. Further, the CL/F in [4] (single 300 mg oral 14C-solution, fasted, geometric mean (CV%)) is reported as 110 (21.3) mL/min; in data set [4] (single 300 mg oral tablet, fasted, geometric mean (CV%)), 388 (36.2) mL/min. The absolute bioavailability in [4] (single 300 mg oral solution, fasted) is listed as ~ 100%. In addition, in data set [4] (single 300 mg, fasted), the “mean AUC0–inf, oral solution higher than tablet formulation” value came to 3.5 fold. Also, in data set [4] (single 300 mg, fasted), the “mean Cmax, oral solution higher than tablet formulation” value was found to be 4.8 fold. Further, the “absolute bioavailability based on AUC0–inf” value in data set [4] (single 300-mg oral tablet, fasted state, IV microtracer as reference) is listed as ~ 30%. Moreover, the “mean whole blood:plasma ratio of total 14C-radioactivity” value in data set [4] (single oral solution dose) was found to be 0.7. Moreover, the “mean free (unbound) fraction” value in the data set on plasma proteins [5] is ~ 8% and 8%. Also, the “overall survival hazard ratio vs placebo” value in data set [8] (95% confidence interval 0.53–0.88, p = 0.003) is recorded as 0.69. Also, in [8] (p < 0.001 vs placebo), the metastasis-free survival is on record as 40.4 months. The “solubility in fed vs fasted state simulated intestinal fluid” value in data set [9] is on record as “improved solubility”.

The term half-life denotes the time in which the quantity being followed falls by half. Lower therefore signals rapid decline. A word on the AUC(0-inf): it is the area under the concentration-time curve extrapolated to infinity. Read a low AUC(0-inf) as less exposure. What is called Vd is a proportionality between amount in the body and measured concentration, not a real space. Low readings indicate little distribution into tissue, high ones wide distribution into tissue. Broadly, the clearance is a measure of how efficiently the substance is removed, as volume per time. A lower clearance goes with inefficient removal. The term AUC(0-t) denotes exposure summed from dosing to a finite time, without extrapolation to infinity. Higher therefore signals high exposure. Usually bioavailability stands for dose-corrected exposure relative to a reference, in per cent. As a reminder, the Vd/F is the apparent distribution volume after extravascular dosing.
